pKi: −log10 of the molar value.
Assays:
[1] = target: Kappa-type opioid receptor (Cavia porcellus, UniProt P41144); assay: Inhibition of radioligand [3H]U-69593 binding to kappa 1 receptor of guinea pig brain
Outline: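 Guinea pig brain membranes pretreated with irreversible ligands BIT and FIT to deplete mu and delta sites. Nonspecific binding with 1 μM U69,593. 8-10 drug concentrations, run twice.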

[2] = target: Muscarinic acetylcholine receptor; assay: Inhibition of radioligand [3H]NMS binding to muscarinic receptor of rat brain
[3] = target: Delta-type opioid receptor (Rattus norvegicus, UniProt P33533); assay: Inhibition of radioligand [3H]DADLE binding to rat brain delta receptor
Delta-type opioid receptor, sequence (P33533 whole entry): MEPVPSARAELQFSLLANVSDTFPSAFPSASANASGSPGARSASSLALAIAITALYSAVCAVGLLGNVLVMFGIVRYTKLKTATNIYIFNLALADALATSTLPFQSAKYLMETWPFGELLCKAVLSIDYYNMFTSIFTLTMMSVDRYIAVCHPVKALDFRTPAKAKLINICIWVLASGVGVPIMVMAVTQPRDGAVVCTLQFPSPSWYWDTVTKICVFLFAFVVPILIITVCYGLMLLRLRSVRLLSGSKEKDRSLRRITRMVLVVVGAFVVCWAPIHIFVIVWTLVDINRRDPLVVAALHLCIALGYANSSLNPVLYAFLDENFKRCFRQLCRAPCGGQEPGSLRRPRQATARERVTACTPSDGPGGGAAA
Outline: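 Rat brain membranes; [3H]DADLE 1.7-2.5 nM, 3-4 h at 25 °C in 10 mM Tris-HCl pH 7.4 with 100 mM choline chloride, 3 mM MnCl2, 100 nM DAMGO to block mu sites, and protease inhibitor cocktail. Nonspecific binding with 20 μM levallorphan. 8-10 test drug concentrations, run twice; dilutions in Tris buffer with 1 mg/mL BSA.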

Mu-type opioid receptor = Mu-type opioid receptor (Rattus norvegicus, UniProt P33535); assay: Inhibition of radioligand [3H]DAMGO binding to rat brain mu receptor
Mu-type opioid receptor, sequence (P33535 whole entry): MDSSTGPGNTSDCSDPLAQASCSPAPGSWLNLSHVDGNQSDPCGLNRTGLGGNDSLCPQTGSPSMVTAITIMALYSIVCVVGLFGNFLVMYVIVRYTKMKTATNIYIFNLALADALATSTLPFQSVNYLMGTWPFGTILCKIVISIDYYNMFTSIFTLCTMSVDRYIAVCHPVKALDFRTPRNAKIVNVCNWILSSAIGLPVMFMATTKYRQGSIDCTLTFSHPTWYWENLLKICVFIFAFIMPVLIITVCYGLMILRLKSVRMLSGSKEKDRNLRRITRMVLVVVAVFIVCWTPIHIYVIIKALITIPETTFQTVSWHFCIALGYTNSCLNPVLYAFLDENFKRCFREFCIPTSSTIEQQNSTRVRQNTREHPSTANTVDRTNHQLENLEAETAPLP
Outline: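 Rat brain membranes labelled with [3H]DAMGO (1-3 nM), incubated 4 h at 25 °C in 50 mM Tris-HCl pH 7.4 with protease inhibitor cocktail. Nonspecific binding defined by 20 μM levallorphan. Displacement by 8-10 test drug concentrations, done twice; drug dilutions in 10 mM Tris-HCl pH 7.4 containing 1 mg/mL BSA.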

Glutamate NMDA receptor [4] = assay: Inhibition of radioligand [3H]TCP binding to PCP site in rat brain; type: tissue-based
Glutamate NMDA receptor [5] = assay: Inhibition of radioligand [3H]TCP binding to rat brain PCP site.
Glutamate NMDA receptor [6] = assay: Inhibition of radioligand [3H]TCP binding to PCP site in rat brain; No inhibition; type: tissue-based
[7] = Ratio of Ki values tested against sigma receptor and Mu receptor

Kappa-type opioid receptor, sequence (P41144 whole entry): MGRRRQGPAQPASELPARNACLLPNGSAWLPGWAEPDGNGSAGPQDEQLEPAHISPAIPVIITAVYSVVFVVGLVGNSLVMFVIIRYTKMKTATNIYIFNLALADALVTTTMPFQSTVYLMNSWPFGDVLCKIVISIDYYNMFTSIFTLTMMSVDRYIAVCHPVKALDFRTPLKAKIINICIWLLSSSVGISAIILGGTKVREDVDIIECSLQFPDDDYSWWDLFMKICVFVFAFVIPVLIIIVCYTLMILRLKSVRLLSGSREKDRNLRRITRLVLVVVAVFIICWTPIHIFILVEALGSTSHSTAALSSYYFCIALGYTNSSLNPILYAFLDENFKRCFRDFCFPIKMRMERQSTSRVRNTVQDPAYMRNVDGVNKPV

CN1CCC2(c3cccc(O)c3)CC(=O)/C(=C/c3ccccc3)C1C2 (stereo not drawn)
pKi [1]: 6.24
Ki [2]: 14400 nM
pKi [3]: < 6.30
pKi (Mu-type opioid receptor): 7.47
pKi (Glutamate NMDA receptor [4]): < 4.00

CN1CC[C@@]2(c3cccc(O)c3)CC(=O)/C(=C/c3ccc(Cl)c(Cl)c3)[C@H]1C2
pKi [1]: < 6.30
Ki [2]: 18600 nM
pKi [3]: 6.57
pKi (Mu-type opioid receptor): 8.35
pKi (Glutamate NMDA receptor [4]): < 4.00

CN1CCC2(c3cccc(O)c3)CC(=O)CC1C2 (stereo in doubt)
pKi [1]: 6.31
Ki [2]: 25300 nM
pKi (Glutamate NMDA receptor [5]): < 4.00
pKi [3]: 6.92
pKi (Mu-type opioid receptor): 8.06

CN1CC[C@@]2(c3cccc(O)c3)CC(=O)/C(=C/c3ccccc3)[C@@H]1C2
pKi [1]: 6.05
Ki [2]: 7400 nM
pKi [3]: 5.70
pKi (Mu-type opioid receptor): 6.41
pKi (Glutamate NMDA receptor [4]): < 4.00

CN1CCC2(c3cccc(O)c3)CC(=O)/C(=C/c3ccc(Cl)c(Cl)c3)C1C2 (stereo not drawn)
pKi [1]: < 6.30
pKi [3]: 6.62
pKi (Mu-type opioid receptor): 8.21
pKi (Glutamate NMDA receptor [4]): < 4.00

CN1CC[C@@]2(c3cccc(O)c3)CC(=O)/C(=C/c3ccc(Cl)c(Cl)c3)[C@@H]1C2
pKi [1]: < 6.30
Ki [2]: 50300 nM
pKi [3]: < 6.30
pKi (Mu-type opioid receptor): 7.35
pKi (Glutamate NMDA receptor [4]): < 4.00

CN1CC[C@]2(c3cccc(O)c3)CC(=O)/C(=C/c3ccccc3)[C@H]1C2
pKi [1]: 5.96
Ki [2]: 26000 nM
pKi [3]: 6.13
pKi (Mu-type opioid receptor): 7.42
pKi (Glutamate NMDA receptor [4]): ~4.00

CN1CCC2(c3cccc(O)c3)CC(=O)CC1C2 (stereo in doubt; 4)
pKi [1]: 5.99
Ki [2]: 46400 nM
pKi [3]: 6.49
pKi (Mu-type opioid receptor): 8.26

COc1cccc(C23CCN(C)C(C2)/C(=C\c2ccccc2)C(=O)C3)c1 (stereo not drawn)
Ki [2]: 11600 nM
pKi (Glutamate NMDA receptor [4]): < 4.30

C[N+]1(C)CCC2(c3cccc(O)c3)CC(=O)/C(=C/c3ccccc3)C1C2.[I-] (stereo not drawn)
pKi [1]: < 5.30
Ki [2]: 14700 nM
pKi [3]: < 6.00
pKi (Mu-type opioid receptor): < 6.15
Ki (Glutamate NMDA receptor [6]): Not Active
Ratio [7]: < 7.7

COc1cccc(C23CCN(C)C(CC(=O)C2)C3)c1 (stereo not drawn)
Ki [2]: 23300 nM
pKi (Glutamate NMDA receptor [5]): < 4.00

Reference: ChEMBL document CHEMBL1127468, “A marked change of receptor affinity of the 2-methyl-5-(3-hydroxyphenyl)morphans upon attachment of an (E)-8-benzylidene moiety: synthesis and evaluation of a new class of sigma receptor ligands” (J Med Chem, 1994)
